Source: PubChem
SIAE inh: blocks human sialic acid acetylesterase. SIAE FP-Rh probe binding, fluorescence polarization. inhibition, % at 9.66 µM. AID 1053197. Q9HAT2. 0.69% of 370,000 active;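 active means inhibition above a cutoff: mean of compounds within the control limits plus 3 SD of those, cut at about 17% in these data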
Target sequence (Q9HAT2 whole entry, looked up): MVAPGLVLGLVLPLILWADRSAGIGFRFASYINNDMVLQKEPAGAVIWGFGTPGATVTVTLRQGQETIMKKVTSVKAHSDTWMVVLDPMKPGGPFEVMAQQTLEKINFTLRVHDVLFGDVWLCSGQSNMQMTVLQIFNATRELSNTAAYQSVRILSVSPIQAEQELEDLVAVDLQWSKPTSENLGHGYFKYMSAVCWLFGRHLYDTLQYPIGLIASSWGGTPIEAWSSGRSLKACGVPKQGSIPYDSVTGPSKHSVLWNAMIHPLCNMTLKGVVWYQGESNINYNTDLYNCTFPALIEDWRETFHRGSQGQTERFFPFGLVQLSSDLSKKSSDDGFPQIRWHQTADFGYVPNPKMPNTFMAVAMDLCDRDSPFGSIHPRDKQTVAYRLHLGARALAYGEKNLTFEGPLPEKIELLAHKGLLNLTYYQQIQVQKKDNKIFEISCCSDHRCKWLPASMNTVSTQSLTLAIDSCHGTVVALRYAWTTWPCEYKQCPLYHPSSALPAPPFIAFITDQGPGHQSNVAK
PRMT1 FP inh: inhibitors of human PRMT1; Q99873; recombinant PRMT1, activity-based probe fluorescence polarization; inhibition, % at 2.79 µM; 1.3% of 370,000 active; AID 652257;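 active means inhibition above about 21% made by adding two undisclosed values, limit read from the data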
rCAG RNA binder: binds r(CAG) RNA repeats. r(CAG) RNA repeat, TO-PRO-1 dye displacement fluorescence. 1.3% of 370,000 active. inhibition, % at 3 µM;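 active means inhibition above the plate cutoff, the mean of all test compounds on that plate plus 3 SD, cut at about 35% in these data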;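 further: higher means more dye released from RNA so lower well fluorescence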
mABHD4 FP: ABHD4 (mouse) inhibition, primary FP screen; Q8VD66; purified mABHD4, FP-Rh probe fluorescence polarization; inhibition, % at 8.92 µM; 0.54% of 370,000 active; AID 720543;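 active means inhibition exceeding the mean over every tested compound plus 3 SD, cut at about 30% in these data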
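Doses – 8.92 µM, single dose · Material – wild-type mouse ABHD4 protein · Replication – single well per compound (singlicate) · Measure – percent inhibition of probe binding, normalized to plate controls · Schedule – 45 min compound pre-incubation plus 60 min probe step, 25 °C · Detection – fluorescence polarization with parallel and perpendicular emission, 525/598 nm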
TCR CD3 inh: inhibitors of human TCR-CD3 interaction | 0.37% of 360,000 active | TAMRA-labeled TCR probe fluorescence, biochemical | inhibition, % at 9.4 µM | AID 651800; in the data active means inhibition above about 19%;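 further: recombinant mutant TCR 2C K166C tagged with TAMRA read by polarization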
PRMT1 inh conf: confirmation of human PRMT1 inhibitors; AID 687036; shares compounds with PRMT1 FP inh; inhibition, % at 2.79 µM; 42% of 3,300 active; recombinant His-PRMT1, activity-based probe fluorescence polarization;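 active means mean inhibition across replicates above the hit cutoff derived for the earlier primary screen, cut at about 22% in these data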
Each line names hits and unclear results; the compound was inactive in the other large screens (follow-up assays come after a bar, where shown). Rows were chosen to be rich in hits. Some 3.3% of all compounds tested hit in one or more screens of this group.

O=C(c1ccccc1I)N1CCC(Oc2cccnc2)CC1	none (no result: TCR CD3 inh)
S=c1[nH]nc(-c2ccco2)n1/N=C/c1ccccc1Cl	none
CCOC(=O)[C@@]12CCCC3=C1N(CCC3)C(=O)[C@H]2CC(=O)NCC1CCCCC1	none (no result: TCR CD3 inh)
O=C1C=C(O)c2cccc3cccc1c23	PRMT1 FP inh 48 | PRMT1 inh conf inactive
COc1cc(Cl)ccc1NC(=S)N(CCCN1CCOCC1)Cc1cn(C)c2ccccc12	PRMT1 FP inh 34 | PRMT1 inh conf 37
COc1ccc2c(c1)CCCN2C(=O)C1CCCN(S(=O)(=O)c2ccccc2)C1 (stereo unspecified)	none (no result: TCR CD3 inh)
COCCn1c(C)cc(C(=O)CSc2ccc3ccccc3n2)c1C	PRMT1 FP inh 35 | PRMT1 inh conf inactive
N#Cc1c(/N=C/c2cccs2)sc2c1CCCCC2	none
c1cc2c(cc1-c1csc(NNC3=NCCCCC3)n1)OCCO2	PRMT1 FP inh 75 | PRMT1 inh conf 24
O=C(O)c1cccc(Nc2ccc([N+](=O)[O-])c3nonc23)c1	none
CN(C)CCCN1C(=O)c2cccc3c(Br)ccc(c23)C1=O	PRMT1 FP inh 38 | PRMT1 inh conf inactive
CCOC(=O)C1C[C@@H](O)C=CC1=O (stereo partly specified)	none (no result: rCAG RNA binder, TCR CD3 inh)
Cc1cc(S(=O)(=O)Nc2nc(CN3CCOCC3)nc3sc4c(c23)CCCC4)ccc1F	none
Cc1ccc(NC(=O)C2CCCN2S(=O)(=O)c2cccnc2)cc1C (stereo unspecified)	none (no result: TCR CD3 inh)
CS(=O)(=O)N(Cc1ccc(C(=O)NCc2ccco2)cc1)c1ccccc1	none
CC(=O)c1sc2nc(-c3cccs3)cc(C(F)(F)F)c2c1N	PRMT1 FP inh 31 | PRMT1 inh conf inactive
Cc1ccc(/C=[N+](\[O-])c2ccccc2C)o1	PRMT1 FP inh 30 | PRMT1 inh conf inactive
COCC(C)n1c(C)cc(C(=O)CSc2ccc(NC(C)=O)cc2)c1C (stereo unspecified)	PRMT1 FP inh 39 | PRMT1 inh conf inactive
COc1ccc(C(=S)N2CCN(C)CC2)cc1	PRMT1 FP inh 30 | PRMT1 inh conf inactive
O=C(CCNc1ccc(F)cc1)c1cccc([N+](=O)[O-])c1	PRMT1 FP inh 31.6 | PRMT1 inh conf 39.4
C[C@H]1CCCN1c1cccc2c1S(=O)(=O)N(C1CC1)CCCO2	none (no result: TCR CD3 inh)
Cc1nnc(SCc2ccc(F)cc2Cl)s1	none
CC(C)N(CCC(=O)c1ccc2ccccc2c1)Cc1ccccc1	PRMT1 FP inh 54.3 | PRMT1 inh conf 71.4
O=C(OCc1cn(Cc2cc(F)cc(F)c2)nn1)N1CCOCC1	none (no result: TCR CD3 inh)
Cn1c(SCCc2ccccc2)nnc1-c1ccco1	none (no result: TCR CD3 inh)
Cc1nnc2n(c1=O)N=C(c1ccc(Cl)cc1)CS2	PRMT1 FP inh 55.7 | PRMT1 inh conf 57.1
NC(=O)CN1C(=O)/C(=c2\sc3nc(=O)c(Cc4ccccc4)nn3c2=O)c2ccccc21	PRMT1 FP inh 45 | PRMT1 inh conf 40
Cc1ccc(C2C3=C(CC(C)(C)CC3=O)Nc3[nH]c(=S)[nH]c(=O)c32)cc1 (stereo unspecified)	PRMT1 FP inh 52 | PRMT1 inh conf inactive
COCCCN(C(=O)c1cc(-c2ccco2)nc2ccccc12)c1c(N)n(Cc2ccccc2)c(=O)[nH]c1=O	PRMT1 FP inh 47.2 | PRMT1 inh conf inactive
COc1ccc(NC(=S)NCCN2CCC(C)CC2)cc1Cl	PRMT1 FP inh 48 | PRMT1 inh conf 46
Cc1cc(C)cc(NC(=O)N2CCC(c3nc4ccc(Cl)cc4[nH]3)CC2)c1	none (no result: TCR CD3 inh)
Cc1ccc(NC(=O)CSc2nc(N)cc(=O)[nH]2)cc1S(=O)(=O)N1CCCCC1	PRMT1 FP inh 44 | PRMT1 inh conf inactive
COCCn1c(C)cc(C(=O)CSc2ccc(NC(C)=O)cc2)c1C	PRMT1 FP inh 25 | PRMT1 inh conf 25
CCCCNC(=S)Nc1cccc(C(C)=O)c1	none
CC[n+]1c(/C=C2/C=C(C)CC(C)(C)C2)sc2ccc(OC)cc21	PRMT1 FP inh 35.7 | PRMT1 inh conf inactive
CSc1ccccc1OCc1cc(C(=O)N(C)Cc2ccc(C)o2)no1	PRMT1 FP inh 25 | PRMT1 inh conf 28
CC1(C)CC(CC(=O)NNc2nc(-c3ccccc3)cs2)C(=O)O1 (stereo unspecified)	none
